From ChEMBL document CHEMBL1817575, “Extended targeting potential and improved synthesis of Microcin C analogs as antibacterials” (Bioorg Med Chem, 2011)
Activity calls are given as the source filed them. The rule behind the calls is not given here. Residues, ends and D or L forms follow the SMILES beside them. *: point of attachment. X7 = CC[C@H](C)[C@H](N*)C(=O)NS(=O)(=O)OC[C@H]1O[C@@H](n2cnc3c(N)ncnc32)[C@H](O)[C@@H]1O; NHTrityl = c1ccc(C(N*)(c2ccccc2)c2ccccc2)cc1; Pbf = Cc1c(C)c(S(=O)(=O)*)c(C)c2c1OC(C)(C)C2; tBu = CC(C)(C)*; For = O=C*

How the values were obtained:
Escherichia coli [1] = experiment: Antibacterial activity against Escherichia coli Ara-Yej (BW39758) at <= 0.63 uM after 8 hrs; assay type: functional, organism-based
Procedure, shortened: (§1)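 Overnight LB cultures were regrown in fresh LB, with or without 5 mM L-arabinose, to OD600 0.1. Compounds were serially titrated in 96-well plates in LB with or without 5 mM L-arabinose, and cells were added. Plates were incubated at 37 °C, and growth inhibition was read as OD600 after 8 h.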

Escherichia coli [2] = experiment: Antibacterial activity against yej or pepA,B,N-genes disrupted Escherichia coli after 8 hrs; assay type: functional, organism-based; procedure, shortened: as §1

Question: What does the source list for `CC[C@H](C)[C@H](NC(=O)[C@H](C)NC(=O)[C@H](CC(=O)NC(c1ccccc1)(c1ccccc1)c1ccccc1)NC(=O)CNC(=O)[C@@H](NC(=O)[C@H](CCCNC(=N)NS(=O)(=O)c1c(C)c(C)c2c(c1C)CC(C)(C)O2)NC(=O)[C@H](CCSC)NC=O)[C@@H](C)OC(C)(C)C)C(=O)NS(=O)(=O)OC[C@H]1O[C@@H](n2cnc3c(N)ncnc32)[C@H](O)[C@@H]1O` (For-MR(Pbf)T(tBu)GD(NHTrityl)A-X7)?
Answer: Activity (Escherichia coli [1]): Active; Activity (Escherichia coli [2]): inactive
